Reference: ChEMBL document CHEMBL1121430, “Bicyclic and tricyclic ergoline partial structures. Rigid 3-(2-aminoethyl)pyrroles and 3- and 4-(2-aminoethyl)pyrazoles as dopamine agonists” (1980)

How the values were obtained:
Format in all cases: functional
[1] = system: Rattus norvegicus; assay: Control Serum prolactin level in reserpinized rat after i.p. administration at dosage of 0.05 mg/kg; conditions: route intraperitoneal
[2] = system: Rattus norvegicus; assay: Average turns of rat / 1st 15 min at intraperitoneal dosage of 1.0 mg/kg
[3] = system: Rattus norvegicus; assay: (§1) Control Serum prolactin level in reserpinized rat after i.p. administration at dosage of 0.5 mg/kg; conditions: route intraperitoneal
[4] = system: Rattus norvegicus; assay: Dopaminergic activity causing prolactin inhibition in reserpinized rat after i.p. administration at dosage of 0.5 mg/kg; conditions: ip, route intraperitoneal
[5] = species: Rattus norvegicus; assay: animal or person; conditions: ip, route intraperitoneal
[6] = system: Rattus norvegicus; assay: (§2) Tested for lowering of serum prolactin level in reserpinized rat after i.p. administration at dosage of 0.05 mg/kg; conditions: route intraperitoneal
[7] = system: Rattus norvegicus; assay: Dopaminergic activity causing prolactin inhibition in reserpinized rat after i.p. administration at dosage of 5.0 mg/kg; conditions: ip, route intraperitoneal
[8] = system: Rattus norvegicus; assay: Tested for lowering of serum prolactin level in reserpinized rat after i.p. administration at dosage of 0.5 mg/kg; conditions: route intraperitoneal
[9] = system: Rattus norvegicus; assay: Percentage of lesioned rats exhibiting contralateral turning after ip dosage of 1.0 mg/kg; conditions: route intraperitoneal
In short: (§3)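 Rats with unilateral 6-hydroxydopamine nigrostriatal lesions dosed intraperitoneally; contralateral rotation scored as percentage of rats turning and average turns counted over first 15 min after turning began; 6-10 rats per group.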

[10] = system: Rattus norvegicus; assay: (§4) Percentage of lesioned rats exhibiting contralateral turning after intraperitoneal dosage of 0.1 mg/kg; in short: as §3
[11] = system: Rattus norvegicus; assay: Percentage of lesioned rats exhibiting contralateral turning after intraperitoneal dosage of 1.0 mg/kg
In short: (§5)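 Rats with unilateral 6-hydroxydopamine nigrostriatal lesions dosed i.p.; contralateral rotation scored as % of rats turning and average turns during first 15 min after turning began; 6-10 rats per group. Method of Ungerstedt and Arbuthnot.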

[12] = system: Rattus norvegicus; assay: (§6) Tested for average turns of rat / 1st 15 min at intraperitoneal dosage of 0.1 mg/kg; in short: as §3
[13] = system: Rattus norvegicus; assay: as §6; in short: as §5; remark: listed apart in the source
[14] = system: Rattus norvegicus; assay: as §1; conditions: route intraperitoneal; remark: listed apart in the source
In short: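 Reserpinized male rats, intraperitoneal dosing; serum prolactin of vehicle control group reported in ng/mL as mean ± standard error, 10 rats per group, for comparison with treated group.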

[15] = system: Rattus norvegicus; assay: as §4; in short: as §5; remark: listed apart in the source
[16] = system: Rattus norvegicus; assay: Tested for average turns of rat / 1st 15 min at intraperitoneal dosage of 1.0 mg/kg; in short: as §3
[17] = system: Rattus norvegicus; assay: Percentage of lesioned rats exhibiting contralateral turning after ip dosage of 0.1 mg/kg; conditions: route intraperitoneal; in short: as §3
[18] = system: Rattus norvegicus; assay: Percentage of lesioned rats exhibiting contralateral turning after ip dosage of 0.05 mg/kg; conditions: route intraperitoneal; in short: as §3
[19] = system: Rattus norvegicus; assay: Tested for average turns of rat / 1st 15 min at intraperitoneal dosage of 0.05 mg/kg; in short: as §3
[20] = system: Rattus norvegicus; assay: Tested for lowering of serum prolactin level in reserpinized rat after i.p. administration at dosage of 0.005 mg/kg; conditions: route intraperitoneal
In short: (§7)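 Serum prolactin measured in reserpinized male rats given drug intraperitoneally; control group serum level alongside treated level; percent inhibition derived from control versus treated means; mean ± standard error for 10 rats per group; significance level (p) reported versus control.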

[21] = system: Rattus norvegicus; assay: as §2; conditions: route intraperitoneal; in short: as §7; remark: listed apart in the source
[22] = system: Rattus norvegicus; assay: Control Serum prolactin level in reserpinized rat after i.p. administration at dosage of 0.005 mg/kg; conditions: route intraperitoneal; in short: as §7
[23] = system: Rattus norvegicus; assay: Percentage of lesioned rats exhibiting contralateral turning after intraperitoneal dosage of 0.05 mg/kg; in short: as §3
[24] = system: Rattus norvegicus; assay: Dopaminergic activity causing prolactin inhibition in reserpinized rat after i.p. administration at dosage of 0.005 mg/kg; conditions: ip, route intraperitoneal; in short: as §7
[25] = system: Rattus norvegicus; assay: Dopaminergic activity causing prolactin inhibition in reserpinized rat after i.p. administration at dosage of 0.05 mg/kg; conditions: ip, route intraperitoneal; in short: as §7

Compound	Inhibition [1]	Average turns [2]	inhibition in vivo at 0.5 mg/kg [4]	inhibition in vivo at 0.05 mg/kg [5]	Inhibition [6]	inhibition in vivo at 5 mg/kg [7]	Exhibiting turning [9]	Exhibiting turning [10]	Exhibiting turning [11]	Average turns [12]	other results
CN1CCC[C@@H]2Cc3n[nH]cc3CC21.Cl.Cl (stereo partly specified)	31.7 ng/mL	0	42%	2%	31.1 ng/mL	84%	0%	–	–	–	Concentration [3]: 31.7 ng/mL; Serum level [8]: 18.5 ng/mL
Cl.Cl.c1[nH]nc2c1CC1NCCC[C@@H]1C2 (stereo partly specified)	–	0	–	–	–	20%	0%	–	–	–	–
CCCN1CC(CO)C[C@@H]2Cc3c[nH]cc3CC21 (stereo partly specified)	–	109	–	17%	–	–	–	67%	100%	8	–
CCCN(CCC)C1Cc2cccc3[nH]cc(c23)C1.O=C(O)C(=O)O (stereo unspecified)	46.1 ng/mL	–	59%	0%	46.2 ng/mL	95%	–	–	60%	–	Average turns [13]: 73; Control level [14]: 46.1 ng/mL; Exhibiting turning [15]: 40%; Serum level [8]: 18.9 ng/mL; Average turns [16]: 113
CCCN1CCC[C@@H]2Cc3n[nH]cc3CC21.Cl.Cl (stereo partly specified)	–	85	76%	61%	–	91%	100%	–	–	67	Exhibiting turning [17]: 75%; Exhibiting turning [18]: 67%; Average turns [19]: 6
CCN(CC)C1CCc2c[nH]cc2C1.O=C(O)/C=C\C(=O)O (stereo unspecified)	–	0	–	–	–	23%	–	–	0%	–	–
CCCN1CCC[C@@H]2Cc3c[nH]cc3CC21.O=C(O)/C=C\C(=O)O (stereo partly specified)	49.5 ng/mL	169	–	36%	–	95%	–	50%	100%	64	Inhibition [20]: 37.6 ng/mL; Treatment [21]: 31.6 ng/mL; Inhibition [22]: 49.5 ng/mL; Exhibiting turning [23]: 33%; Average turns [19]: 49; inhibition in vivo at 0.005 mg/kg [24]: 24%
CCCN(CCC)C1CCc2c[nH]nc2C1 (stereo unspecified)	–	114	–	31%	–	–	–	–	100%	–	Average turns [13]: 0; Exhibiting turning [15]: 0%
CN(C)C1Cc2cccc3[nH]cc(c23)C1.O=C(O)C(=O)O (stereo unspecified)	36.4 ng/mL	–	–	45%	19.9 ng/mL	91%	–	0%	75%	0	Average turns [16]: 69
C=CCN1CCC[C@@H]2Cc3n[nH]cc3CC21.Cl.Cl (stereo partly specified)	–	165	–	–	–	–	100%	–	–	0	Exhibiting turning [17]: 0%; inhibition in vivo at 0.05 mg/kg [25]: 31%
